Measurements as given in ChEMBL document CHEMBL2390866, “Novel pyrimidoazepine analogs as serotonin 5-HT(2A) and 5-HT(2C) receptor ligands for the treatment of obesity” (Eur J Med Chem, 2013).

Columns and labels:
[1] = molecular target: T1, 5-hydroxytryptamine receptor 2A (Homo sapiens, UniProt P28223); assay: Displacement of [3H]-ketanserin from human recombinant 5HT-2A receptor expressed in CHOK1 cell membranes at 10 uM after 60 mins relative to control; conditions: CHO-K1
How it was run: (§1)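 Buffer was 50 mM Tris-HCl pH 7.4 with 5 mM CaCl2 and 0.1% ascorbic acid. Test compound added at a range of concentrations.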

[2] = molecular target: T2, 5-hydroxytryptamine receptor 2C (Homo sapiens) (UniProt P28335); assay: Displacement of [3H]-mesulergine from human recombinant 5HT-2C receptor expressed in CHOK1 cell membranes at 10 uM after 30 mins relative to control; conditions: CHO-K1
T2 sequence (whole entry): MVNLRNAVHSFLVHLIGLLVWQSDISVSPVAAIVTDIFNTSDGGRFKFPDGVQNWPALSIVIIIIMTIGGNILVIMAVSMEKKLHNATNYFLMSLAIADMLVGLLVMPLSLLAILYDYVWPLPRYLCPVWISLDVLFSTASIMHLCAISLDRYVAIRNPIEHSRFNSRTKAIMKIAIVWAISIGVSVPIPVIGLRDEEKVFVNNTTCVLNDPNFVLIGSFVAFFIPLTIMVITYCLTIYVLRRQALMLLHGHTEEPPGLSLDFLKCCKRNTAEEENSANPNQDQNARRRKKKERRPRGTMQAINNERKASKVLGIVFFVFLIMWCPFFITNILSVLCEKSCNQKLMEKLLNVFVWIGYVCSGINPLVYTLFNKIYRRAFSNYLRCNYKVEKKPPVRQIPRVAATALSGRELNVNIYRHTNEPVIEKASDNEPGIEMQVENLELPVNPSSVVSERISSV
How it was run: (§2)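 Frozen CHO-K1 membranes expressing recombinant human 5-HT2C incubated with 1 nM [3H]mesulergine in 50 mM Tris-HCl pH 7.4 containing 0.1% ascorbic acid and pargyline. Mianserin defined nonspecific binding.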

[3] = molecular target: T1, 5-hydroxytryptamine receptor 2A; assay: Displacement of [3H]-ketanserin from human recombinant 5HT-2A receptor expressed in CHOK1 cell membranes after 60 mins; set-up: species or system CHO-K1; how it was run: as §1
[4] = molecular target: T3, 5-hydroxytryptamine receptor 2C (Homo sapiens, UniProt P28335); assay: Displacement of [3H]-mesulergine from human recombinant 5HT-2C receptor expressed in CHOK1 cell membranes after 30 mins; set-up: species or system CHO-K1; how it was run: as §2
T3 sequence (P28335 whole entry): T2 sequence (whole entry)

[5] = molecular target: T3, 5-hydroxytryptamine receptor 2C; assay: Agonist activity at serotonin-activated human recombinant 5HT-2C receptor expressed in HEK293 cells assessed as increase in intracellular calcium level after 5 mins measured for 1 min by fluorescence assay; type: functional, cell-based
[6] = molecular target: T1, 5-hydroxytryptamine receptor 2A; assay: Antagonist activity at serotonin-activated human recombinant 5HT-2A receptor expressed in HEK293 cells assessed as decrease in intracellular calcium level after 5 mins measured for 1 min by fluorescence assay; type: functional, cell-based; conditions: read-out: EC50 (the source's name)
How it was run: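 Cells were washed with HBSS/20 mM HEPES, then loaded 50 min with Fluo-4 NW dye in HBSS with 2.5 mM probenecid. Compound was added for 5 min at 37 °C, then serotonin; fluorescence followed 1 min. Run in duplicate or quadruplicate, repeated several times; IC50 by nonlinear regression.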

Mus musculus [7] = assay: Antiobesity activity in C57BL/6 mouse assessed as inhibition of body weight gain at 50 mg/kg, ip measured after 2 to 12 hrs relative to vehicle-treated control; type: functional; conditions: C57BL/6, ip, route intraperitoneal
Mus musculus [8] = assay: Antiobesity activity in C57BL/6 mouse assessed as inhibition of food intake at 50 mg/kg, ip measured after 2 to 12 hrs relative to vehicle-treated control; type: functional; conditions: C57BL/6, ip, route intraperitoneal
How it was run: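 Male mice were acclimated 1 week at 23 ± 3 °C and 50 ± 20% humidity, then fasted 24 h. They were dosed once intraperitoneally with vehicle or compound: 50 mg/kg in C57BL/6, or 12.5, 25 or 50 mg/kg in B6.V-Lep^ob/J. Food intake was measured at 2, 6 and 12 h versus vehicle control.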

T1 sequence (P28223 whole entry): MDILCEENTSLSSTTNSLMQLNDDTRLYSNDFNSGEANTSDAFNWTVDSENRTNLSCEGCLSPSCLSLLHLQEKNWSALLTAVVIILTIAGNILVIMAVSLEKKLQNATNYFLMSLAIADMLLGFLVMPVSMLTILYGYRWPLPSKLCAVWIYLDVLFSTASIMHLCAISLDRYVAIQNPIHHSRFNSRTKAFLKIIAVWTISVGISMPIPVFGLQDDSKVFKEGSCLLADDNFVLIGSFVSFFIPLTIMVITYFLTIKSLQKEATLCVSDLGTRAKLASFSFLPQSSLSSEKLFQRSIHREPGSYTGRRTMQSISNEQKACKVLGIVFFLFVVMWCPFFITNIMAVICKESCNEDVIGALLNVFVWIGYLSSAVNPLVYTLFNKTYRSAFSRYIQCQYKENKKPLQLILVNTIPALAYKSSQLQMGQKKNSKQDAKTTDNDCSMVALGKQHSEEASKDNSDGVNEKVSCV

| inhibition [1] | inhibition [2] | IC50 [3] | IC50 [4] | IC50 [6] | SMILES | EC50 [5] | inhibition in vivo at 50 mg/kg (Mus musculus [7]) | inhibition in vivo at 50 mg/kg (Mus musculus [8]) |
| --- | --- | --- | --- | --- | --- | --- | --- | --- |
| 100% | 100% | 25.1 nM | 86.9 nM | – | CN1CCN(c2nc(Nc3ccccc3)c3cn[nH]c3n2)CC1 | – | – | – |
| 100% | 96% | 52.2 nM | 836 nM | – | Fc1ccc(Nc2nc(N3CCN(Cc4ccccc4)CC3)nc3[nH]ncc23)cc1 | – | – | – |
| – | – | 2630 nM | 1260 nM | – | CN1CCN(c2nc3c(c(OCc4ccco4)n2)CCNCC3)CC1 | – | – | – |
| 100% | 100% | 24.2 nM | 85.8 nM | – | CN1CCN(c2nc(Nc3ccc(F)cc3)c3cn[nH]c3n2)CC1 | – | – | – |
| – | – | 57.4 nM | 269 nM | – | COc1ccc(Nc2nc(Cc3ccccc3)nc3c2CCNCC3)cc1 | – | – | – |
| 100% | 88% | 27.2 nM | 416 nM | – | Fc1ccc(Nc2nc(N3CCN(c4ccccc4)CC3)nc3[nH]ncc23)cc1 | – | – | – |
| 87% | 61% | 2080 nM | 5420 nM | – | CCN(CC)c1nc(Nc2cccc(OC)c2)c2cn[nH]c2n1 | – | – | – |
| 85% | 52% | 2750 nM | 8490 nM | – | CCN(CC)c1nc(Nc2ccc(C)c(C)c2)c2cn[nH]c2n1 | – | – | – |
| 66% | 88% | 4580 nM | 242 nM | – | CCN(CC)c1nc(Nc2ccccc2C)c2cn[nH]c2n1 | – | – | – |
| – | – | > 10000 nM | > 10000 nM | 1200 nM | CNc1nc(N2CCN(C)CC2)nc2c1CCNCC2 | – | – | – |
| 94% | 96% | 17.9 nM | 148 nM | – | Fc1ccc(Nc2nc(N3CCN(c4ccc(F)cc4)CC3)nc3[nH]ncc23)cc1 | – | – | – |
| 100% | 97% | 163 nM | 494 nM | – | OCCN1CCN(c2nc(Nc3ccc(F)cc3)c3cn[nH]c3n2)CC1 | – | – | – |
| 100% | 85% | 350 nM | 1080 nM | – | COc1cccc(Nc2nc(N3CCN(c4ccc(F)cc4)CC3)nc3[nH]ncc23)c1 | – | – | – |
| 100% | 100% | 9.1 nM | 7.8 nM | – | COc1cccc(Nc2nc(N3CCN(C)CC3)nc3[nH]ncc23)c1 | – | – | – |
| – | – | 684 nM | 779 nM | – | CN1CCc2nc(N3CCN(C)CC3)nc(Nc3ccc(F)cc3)c2CC1 | – | – | – |
| 100% | 100% | 28.8 nM | 29.4 nM | – | CN1CCN(c2nc(Nc3ccc(Cl)cc3)c3cn[nH]c3n2)CC1 | – | – | – |
| 92% | 86% | 696 nM | 1180 nM | – | COc1ccc(Nc2nc(N3CCN(c4ccc(F)cc4)CC3)nc3[nH]ncc23)cc1 | – | – | – |
| – | – | > 10000 nM | > 10000 nM | 2900 nM | CCN(CC)c1nc(N2CCN(C)CC2)nc2c1CCNCC2 | – | 9.01% | 4.17% |
| – | – | 1270 nM | 333 nM | 96.3 nM | c1ccc(Cc2nc3c(c(N4CCSCC4)n2)CCNCC3)cc1 | – | 12% | 18.4% |

More lines, now with the values behind:

| SMILES | inhibition [1] | inhibition [2] | IC50 [3] | IC50 [4] | IC50 [6] | EC50 [5] | inhibition in vivo at 50 mg/kg (Mus musculus [7]) | inhibition in vivo at 50 mg/kg (Mus musculus [8]) |
| --- | --- | --- | --- | --- | --- | --- | --- | --- |
| Fc1ccc(Nc2nc(N3CCCCC3)nc3[nH]ncc23)cc1 | 86% | 89% | 2200 nM | 1300 nM | – | – | – | – |
| Fc1ccc(Nc2nc(NC3CCCCC3)nc3[nH]ncc23)cc1 | 73% | 62% | 3670 nM | 5710 nM | – | – | – | – |
| Fc1ccc(Nc2nc(N3CCOCC3)nc3[nH]ncc23)cc1 | 83% | 81% | 2620 nM | 2070 nM | – | – | – | – |
| C=CCNc1nc(Nc2ccc(F)cc2)c2cn[nH]c2n1 | 60% | 41% | 6580 nM | > 10000 nM | – | – | – | – |
| CN1CCN(c2nc3c(c(N4CCOCC4)n2)CCNCC3)CC1 | – | – | > 10000 nM | > 10000 nM | – | 9600 nM | – | – |
| CC1CCN(c2nc(Nc3ccc(F)cc3)c3cn[nH]c3n2)CC1 | 83% | 86% | 3670 nM | 1500 nM | – | – | – | – |
| COc1ccccc1N1CCN(c2nc(Nc3ccc(F)cc3)c3cn[nH]c3n2)CC1 | 93% | 78% | 1380 nM | 1730 nM | – | – | – | – |
| OCCCNc1nc(Nc2ccc(F)cc2)c2cn[nH]c2n1 | 26% | 5% | > 10000 nM | > 10000 nM | – | – | – | – |
| Fc1ccc(Nc2nc(NC3CCCC3)nc3[nH]ncc23)cc1 | 72% | 35% | 4500 nM | > 10000 nM | – | – | – | – |
| COc1nc(N2CCN(C)CC2)nc2c1CCNCC2 | – | – | > 10000 nM | > 10000 nM | – | – | – | – |
| Fc1ccc(Nc2nc(NCCN3CCOCC3)nc3[nH]ncc23)cc1 | 51% | 35% | 9740 nM | > 10000 nM | – | – | – | – |
| CN1CCN(c2ncc3c(n2)CCNCC3)CC1 | – | – | > 10000 nM | > 10000 nM | – | – | – | – |
| CN1CCN(c2nc3c(c(N4CCSCC4)n2)CCNCC3)CC1 | – | – | > 10000 nM | > 10000 nM | 687 nM | > 10000 nM | -15% | 2.1% |
| Fc1ccc(Nc2nc(NCc3ccccc3)nc3[nH]ncc23)cc1 | 85% | 82% | 1270 nM | 2590 nM | – | – | – | – |
| CC1CC(C)CN(c2nc(Nc3ccc(F)cc3)c3cn[nH]c3n2)C1 (stereo unspecified) | 75% | 67% | 5870 nM | 3820 nM | – | – | – | – |
| COCCCNc1nc(Nc2ccc(F)cc2)c2cn[nH]c2n1 | 67% | 28% | 5280 nM | > 10000 nM | – | – | – | – |
| CCN(CC)c1nc(Nc2ccc(Cl)cc2)c2cn[nH]c2n1 | 86% | 80% | 1890 nM | 991 nM | – | – | – | – |
| CN1CCN(c2nc3c(c(N(C)C)n2)CCNCC3)CC1 | – | – | > 10000 nM | > 10000 nM | – | 1200 nM | 12.2% | 12.5% |
| Cc1ccc(CNc2nc(Nc3ccc(F)cc3)c3cn[nH]c3n2)cc1 | 93% | 66% | 947 nM | 5830 nM | – | – | – | – |
| COCCNc1nc(Nc2ccc(F)cc2)c2cn[nH]c2n1 | 25% | 18% | > 10000 nM | > 10000 nM | – | – | – | – |
| CCNc1nc(N2CCN(C)CC2)nc2c1CCNCC2 | – | – | > 10000 nM | > 10000 nM | – | > 10000 nM | – | – |
| CCNc1nc(Nc2ccc(F)cc2)c2cn[nH]c2n1 | 39% | 23% | > 10000 nM | > 10000 nM | – | – | – | – |
| CN(C)c1nc(Nc2ccc(F)cc2)c2cn[nH]c2n1 | 79% | 66% | 4880 nM | 4030 nM | – | – | – | – |
| CNc1nc(Nc2ccc(F)cc2)c2cn[nH]c2n1 | 49% | 51% | > 10000 nM | 7790 nM | – | – | – | – |
| CCN(CC)c1nc(Nc2ccc(F)cc2)c2cn[nH]c2n1 | 84% | 76% | 4530 nM | 3310 nM | – | – | – | – |
| CCCNc1nc(Nc2ccccc2)c2cn[nH]c2n1 | 30% | 29% | > 10000 nM | > 10000 nM | – | – | – | – |
| CCNc1nc(Nc2ccccc2)c2cn[nH]c2n1 | 6% | 15% | > 10000 nM | > 10000 nM | – | – | – | – |
